Compound activity from PubChem.
The list is not random: actives were taken first. Their share in the collection is about 3.3%.
SENP7 block: SENP7 protease inhibitors, primary screen, biochemical, luminescence, uHTS; Sentrin-specific protease 7 (Homo sapiens), Q9BQF6; recombinant SENP7, Z-RLRGG-aminoluciferin luminescence, 40 min; inhibition, % at 5 µM; hit rate 1.5% among 330,000;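 active means inhibition above about 50% at the single test dose, limit read from the data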;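 further: plate controls were DMSO with enzyme for no effect and no enzyme buffer wells for full effect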
SENP1 inh: human SENP1 catalytic domain inhibitors, primary screen, biochemical, FRET, uHTS; recombinant SENP1 catalytic domain, CyPet-SUMO1-YPet FRET cleavage; inhibition, % at 10 µM; hit rate 0.21% among 360,000; Sentrin-specific protease 1 (Homo sapiens), Q9P0U3;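 active means inhibition at least 30% at 10 µM, raw YFP signal under a set limit, fluorescence ratio 0.5 to 1.5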;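 further: 0% = enzyme with DMSO and 100% = no enzyme wells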
Target sequence (Q9P0U3 419-644 limits assumed): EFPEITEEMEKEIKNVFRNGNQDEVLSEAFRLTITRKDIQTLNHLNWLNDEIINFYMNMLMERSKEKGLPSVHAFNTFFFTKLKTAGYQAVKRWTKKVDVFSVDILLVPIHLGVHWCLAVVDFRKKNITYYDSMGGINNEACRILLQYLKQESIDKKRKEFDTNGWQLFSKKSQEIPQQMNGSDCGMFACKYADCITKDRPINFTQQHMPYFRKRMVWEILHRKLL
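Test system: hSENP1 catalytic domain, recombinant; Amount: 20 pM final SENP1 enzyme; Medium: Tris pH 8 buffer plus EDTA, NaCl, BME, BSA, NP40, catalase; Schedule: 50 min enzyme reaction, room temperature, light-protected; Technique: FRET fluorescence in CFP and YFP emission channels; Controls: no-enzyme wells low, DMSO-plus-enzyme wells high control.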
SENP6 inh: SENP6 protease inhibitors, primary screen, biochemical, luminescence, uHTS; Sentrin-specific protease 6 (Homo sapiens), Q9GZR1; inhibition, % at 10 µM; Recombinant SENP6 catalytic domain, aminoluciferin luminescence; hit rate 1.8% among 330,000;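 active means inhibition above about 50% at the single tested dose, limit read from the data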;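 further: plate controls were DMSO wells with enzyme for no effect and DMSO wells lacking enzyme for full effect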
SENP8 block-1: SENP8 protease inhibitors, primary screen, biochemical, luminescence | purified SENP8, Z-RLRGG-aminoluciferin cleavage | inhibition, % at 10 µM | hit rate 1.2% among 330,000 | Sentrin-specific protease 8 (Homo sapiens), Q96LD8; in the data active means inhibition above about 50%
Target sequence (Q96LD8 whole entry, looked up): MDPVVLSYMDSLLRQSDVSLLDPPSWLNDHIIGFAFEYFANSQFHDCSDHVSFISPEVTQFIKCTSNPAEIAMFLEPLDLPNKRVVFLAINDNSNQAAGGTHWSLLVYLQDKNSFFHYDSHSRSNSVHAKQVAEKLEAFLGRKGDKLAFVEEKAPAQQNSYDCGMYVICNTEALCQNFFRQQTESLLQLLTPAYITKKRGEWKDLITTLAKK
NRP1-CendR mod: modulators of CendR peptide binding to NRP-1, primary screen, biochemical, fluorescence polarization, uHTS | FAM-RPARPAR peptide binding to NRP-1 | inhibition, % at 25 µM | hit rate 0.85% among 360,000;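 active means inhibition or corrected inhibition above about 18%, plus a signal ratio from 0.5 to 1.5, limit read from the data, passing the limit was not always enough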
SENP8 block-2: human SENP8 protease inhibitors, primary screen, biochemical, fluorescence, Nedd8 protein substrate, uHTS; Sentrin-specific protease 8 (Homo sapiens), Q96LD8; recombinant SENP8; inhibition, % at 20 µM; hit rate 0.64% among 360,000; AID 602440, 2012; in the data active means inhibition mostly above about 40%, no sharp cut-off; inactive means mostly below about 27%
SENP1 conf: human SENP1 catalytic domain inhibitors, confirmation, biochemical, FRET endpoint, single concentration. shares compounds with SENP1 inh. recombinant SENP1, CyPet-SUMO1-YPet FRET cleavage. inhibition, % at 10 µM. hit rate 34% among 520. AID 651678, 2012; in the data active means inhibition mostly above about 35%, no sharp cut-off; inactive means mostly below about 32%;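 further: 0% = enzyme with DMSO and 100% = no enzyme control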
SENP1 kinetic: human SENP1 catalytic domain inhibitors, confirmation, biochemical, kinetic FRET, single concentration; shares compounds with SENP1 inh; recombinant SENP1, CyPet-SUMO1-YPet FRET kinetic cleavage; inhibition, % at 10 µM; hit rate 26% among 520; AID 651690, 2012; in the data active means inhibition mostly above about 32%, no sharp cut-off; inactive means mostly below about 29%;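 further: 0% = DMSO with enzyme and 100% = no enzyme substrate only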
* hit, by the source's call; i = inactive; x = no result shown.

SMILES | SENP7 block | SENP1 inh | SENP6 inh | SENP8 block-1 | NRP1-CendR mod | SENP8 block-2 | SENP1 conf | SENP1 kinetic
Cc1ccc(S(=O)(=O)NC(=O)N2CCCC2)cc1 | x | 3 | x | x | -30 | 7 | x | x
Nc1nc(N)c2sc3nc(C(F)(F)F)cc(C(F)(F)F)c3c2n1 | 8 | 68* | 5 | 4 | -7 | 5 | 35* | 25
Nc1ccc2oc(=O)c(-c3ccccc3)cc2c1 | 2 | 68* | 7 | 1 | -15 | 18 | 17 | 16
O=[N+]([O-])c1ccc(C=NNc2ccc(S(=O)(=O)O)cc2)cc1 | x | 73* | x | x | -47 | 26 | 29 | 16
O=C1N(Cc2ccccc2)c2ccc(Br)cc2[C@]12C[C@H](O)CO2 | x | 0 | x | x | -21 | 9 | x | x
CCN(CC)CCCNC(=O)C(C)n1nc(C)c2sc3ccccc3c2c1=O (configuration not stated) | -11 | 3 | -10 | -3 | -2 | -11 | x | x
CCOC(=O)C(C)Sc1nnc(Cc2cc(=O)[nH]c(=O)[nH]2)n1-c1ccc(Cl)cc1 (configuration not stated) | -5 | 64* | -13 | 6 | -5 | 8 | 13 | 8
COC(=O)CSc1nc2cc(OC)ccc2cc1C#N | 4 | 37* | 24 | 21 | 7 | -46 | 16 | 3
COc1cccc(-c2nc(SC)nc3sc(C(=O)NC(C)(C)C)c(N)c23)c1 | 0 | 37* | -15 | -2 | -2 | 2 | 48* | 37*
COc1cccc(CNC(=O)Cc2ccc(-c3ccccc3)cc2)c1 | 1 | 55* | 18 | 8 | -8 | -27 | 18 | 20
C=CCOc1cccc(C(=O)N2CCCC(Nc3ccc(F)cc3)C2)c1 (configuration not stated) | -10 | -3 | -12 | 0 | -3 | 6 | x | x
Cn1cc(C(=O)Nc2ccc(F)c(Cl)c2)cn1 | -12 | 3 | -11 | -9 | -4 | 13 | x | x
O=C(N/N=C/c1cccnc1)c1cccc(Br)c1 | 24 | 31* | -24 | -3 | 7 | 4 | -11 | -8
Cc1cccc(C)c1-n1nnnc1-c1nc2cc3ccccc3cc2[nH]c1=O | x | 63* | x | x | -15 | 21 | 62* | 45*
O=CNc1ccc2c(c1)Cc1cc([N+](=O)[O-])ccc1-2 | x | 48* | x | x | 0 | -4 | 27 | 20
ON=C1c2ccccc2-c2ccc(F)cc21 | x | 2 | x | x | -4 | -2 | x | x
CCCOc1cccn2c(N(C)C(=O)c3ccccc3F)c(CC)nc12 | x | -1 | x | x | -8 | 12 | x | x
COc1ccc(-c2ccc3c(c2)S(=O)(=O)c2cccc(C(=O)NCc4ccccc4Cl)c2C3=O)cc1OC | 7 | 58* | -14 | 0 | 6 | 2 | 15 | 17
O=C(Nc1ccc2nsnc2c1)N1CCCCCC1 | 13 | -9 | -15 | 4 | -4 | i | x | x
Clc1ccccc1Nc1nc(-c2ccncc2)nc2ccccc12 | 1 | 0 | -15 | -10 | -2 | -59 | x | x
Cc1ccc(NNC(=O)c2cc(C(C)(C)C)nn2Cc2ccccc2)cc1 | 8 | 1 | 5 | 13 | -2 | 39 | x | x
O=C1C(Cl)=C(Nc2ccccc2O)C(=O)N1CCc1ccccc1 | -1 | 41* | 10 | 4 | -78 | 33 | 17 | 15
CC(C)C[C@H]1CN(CCCC[C@@H]2CNC(=O)C(=O)N2CCc2ccccc2)C(=O)C(=O)N1CCc1ccccc1 | x | 0 | x | x | -12 | 14 | x | x
CCCN1C(=O)C(=O)N(CC(=O)N2c3ccccc3NC(=O)CC2C)C1=O (configuration not stated) | x | 2 | x | x | -3 | 17 | x | x
CC(C)(C)N=Cc1c(O)ccc2oc3c(c12)CCCC3 | -4 | 31* | 4 | -3 | 52 | 14 | 4 | 0
SMILES | SENP7 block | SENP1 inh | SENP6 inh | SENP8 block-1 | NRP1-CendR mod | SENP8 block-2 | SENP1 conf | SENP1 kinetic
Cc1cc(=O)[nH]c(SCc2ccccc2)n1 | -11 | 1 | -3 | -7 | 7 | 8 | x | x
CCC(=NN=C(CC)c1ccccc1O)c1ccccc1O | x | 47* | x | x | 5 | 24 | 130* | 73*
CCN(CC)CCNc1ccc(CO)c2oc3cc(Cl)ccc3c(=O)c12 | x | 48* | x | x | 3 | 35 | 55* | 35*
O=C1C=C(O)c2cccc3cccc1c23 | -3 | 45* | 19 | 6 | 41* | 22 | 66* | 42*
CCN=c1scc(-c2cccs2)n1/N=C/c1cc(OC)ccc1O | x | 52* | x | x | -14 | -22 | 146* | 82*
Brc1ccc(-c2nc3ncccn3c2Nc2ccc3c(c2)OCCO3)o1 | 5 | 35* | -32 | -2 | 8 | -11 | 9 | 3
C[C@H]1CN([C@@H](C)CO)C(=O)CCCn2nncc2CO[C@H]1CN(C)C(=O)NC1CCCCC1 | x | 3 | x | x | 3 | 7 | x | x
CC(=O)C1=C(C)N=c2s/c(=C/c3ccc4c(c3)OCO4)c(=O)n2C1c1ccc(N(C)C)cc1 (configuration not stated) | x | 65* | x | x | -190 | 32 | 32 | 18
COc1ccc(NC(=O)COC(=O)c2ccc3ccccc3n2)cc1 | -4 | 7 | -6 | -3 | -22 | 12 | x | x
COc1ccc(-c2c(Sc3ccccc3)c3cc(-c4ccc(OC)c(F)c4)ccc3n2C)cc1 | x | 30* | x | x | -28 | -202 | -35 | 4
Cc1cc(NC(=O)CSc2nc3c(C)ccc(C)c3cc2C#N)no1 | -6 | 68* | 4 | 10 | -2 | -92 | 15 | 12
O=C(NC1c2ccccc2Oc2ccccc21)c1ccc([N+](=O)[O-])cc1 | x | 0 | x | x | 1 | 19 | x | x
Cc1cc(-c2ccccc2)nc(=O)[nH]1 | -6 | 35* | 0 | -10 | 1 | -16 | 1 | 13
COc1ccc(O)c(/C=N/n2c(-c3ccco3)csc2=Nc2cccnc2)c1 | -3 | 42* | 12 | -9 | -13 | -42 | 29* | 19
CCNC(=O)C1(C)CCCN1Cc1c(F)cccc1F (configuration not stated) | x | 3 | x | x | -2 | 10 | x | x
CCN(CC)S(=O)(=O)c1ccc(N2CCOCC2)c(NC(=O)c2ccc(C#N)cc2)c1 | -8 | 36* | -5 | -4 | -8 | 1 | 0 | 9
Cc1cc(C)n(CCNC(=O)[C@H]2O[C@@H](n3ccc(N)nc3=O)[C@H](O)[C@@H]2O)n1 | x | -2 | x | x | 12 | 15 | x | x
